ChEMBL document CHEMBL1123677, “Structure-activity studies of 5-[[4-(4,5-dihydro-2-oxazolyl) phenoxy]alkyl]-3-methylisoxazoles: inhibitors of picornavirus uncoating” (J Med Chem, 1987)
In brackets after ≈: the same amount, converted by molar mass. Activity calls are given as the source filed them. The rule behind the calls is not given here.

Legend:
[1] = test system: Human rhinovirus sp.; test: Mean of MIC's was determined for the five types of virus like HRV-2, HRV-1A,HRV-22,HRV-41 and HRV-50; assay type: functional
Method in brief: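 MIC measured by plaque reduction against HRV-2 first. The value is the mean of the MICs across these five serotypes.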

[2] = test system: rhinovirus B6; test: Tested for antirhinoviral activity against the rhinovirus serotype 6; assay type: functional; conditions: Rhinovirus B
Method in brief: (§1)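 Selected compounds were tested across a 15-serotype rhinovirus panel: the five secondary serotypes plus 10 more. An MIC was recorded for each serotype. MIC80, the concentration inhibiting 80% of serotypes tested, was also derived from this panel.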

[3] = test system: rhinovirus A1B; test: Tested for antirhinoviral activity against the rhinovirus serotype 1B; assay type: functional, human rhinovirus type 1b; conditions: Rhinovirus A; method in brief: as §1
[4] = Partition coefficient (logP); assay type: physicochemical; conditions: octanol/water
[5] = test system: rhinovirus B86; test: Tested for antirhinoviral activity against the rhinovirus serotype 86; assay type: functional; conditions: Rhinovirus B; method in brief: as §1
[6] = test system: rhinovirus A15; test: Tested for antirhinoviral activity against the rhinovirus serotype 15; assay type: functional; conditions: Rhinovirus A; method in brief: as §1
[7] = test system: human rhinovirus (15-serotype panel); test: Antirhinovirus activity was determined by the ability to inhibit the growth of 80% of a panel of 15 human rhinovirus serotypes
[8] = test system: rhinovirus A2; test: Antirhinovirus activity was assessed and the maximum testable concentration that causes no apparent effects on the cell monolayers was determined against HRV-2 virus in vitro.; assay type: functional, human rhinovirus type 2
[9] = test system: rhinovirus A89; test: Tested for antirhinoviral activity against the rhinovirus serotype 89; assay type: functional, human rhinovirus type 89; conditions: Rhinovirus A; method in brief: as §1
[10] = test system: rhinovirus A50; test: Tested for antirhinoviral activity against the rhinovirus serotype 50; assay type: functional; conditions: Rhinovirus A; method in brief: as §1
[11] = test system: rhinovirus A25; test: Tested for antirhinoviral activity against the rhinovirus serotype 25; assay type: functional; conditions: Rhinovirus A; method in brief: as §1
[12] = test system: rhinovirus B14; test: Tested for antirhinoviral activity against the rhinovirus serotype 14; assay type: functional, human rhinovirus type 14; conditions: Rhinovirus B; method in brief: as §1
[13] = test system: rhinovirus A2; test: Tested for antirhinoviral activity against the rhinovirus serotype 2; assay type: functional, human rhinovirus type 2; conditions: Rhinovirus A; method in brief: as §1
[14] = test system: rhinovirus A21; test: Tested for antirhinoviral activity against the rhinovirus serotype 21; assay type: functional; conditions: Rhinovirus A; method in brief: as §1
[15] = test system: rhinovirus A67; test: Tested for antirhinoviral activity against the rhinovirus serotype 67; assay type: functional; conditions: Rhinovirus A; method in brief: as §1
[16] = test system: rhinovirus A2; test: Antirhinovirus activity was determined by the ability to inhibit the HRV-2 (human rhinovirus type -2) virus by plaque reduction assay in vitro; assay type: functional; conditions: Rhinovirus A
Method in brief: (§2)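 Plaque reduction assay against human rhinovirus type 2 (HRV-2), following an earlier reported method. The value is the MIC, the minimum inhibitory concentration.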

[17] = test system: Human rhinovirus 1A; test: Tested for antirhinoviral activity against the rhinovirus serotype 1A; assay type: functional; method in brief: as §1
[18] = test system: rhinovirus A22; test: Tested for antirhinoviral activity against the rhinovirus serotype 22; assay type: functional; conditions: Rhinovirus A; method in brief: as §1
[19] = test system: rhinovirus A41; test: Tested for antirhinoviral activity against the rhinovirus serotype 41; assay type: functional; conditions: Rhinovirus A; method in brief: as §1
[20] = test system: rhinovirus A30; test: Tested for antirhinoviral activity against the rhinovirus serotype 30; assay type: functional; conditions: Rhinovirus A; method in brief: as §1
[21] = test system: rhinovirus A2; test: Antirhinovirus activity was determined by the ability to inhibit the HRV-2( human rhinovirus type -2) virus by plaque reduction assay in vitro; IA is inactive; assay type: functional, organism-based; method in brief: as §2
[22] = test system: rhinovirus A2; test: Antiviral activity determined by ability to inhibit the HRV-2( human rhinovirus type -2) virus by plaque reduction assay in vitro; assay type: functional; conditions: Rhinovirus A; method in brief: as §2

Row | MIC [1] [µM] | MIC [2] [µM] | MIC [3] [µM] | logP [4] | MIC [5] [µM] | MIC [6] [µM] | MIC80 [7] [µM] | MIC [9] [µM] | MIC [10] [µM] | MIC [11] [µM] | MIC [12] [µM] | MIC [13] [µM] | MIC [14] [µM] | MIC [15] [µM] | MIC [17] [µM] | MIC [18] [µM] | MIC [19] [µM] | MIC [20] [µM] | MIC [22] [µM] | SMILES | MTL [8] [µM] | further results
1 | 0.4 (≈ 0.157 µg/mL) | 1.1 (≈ 0.433 µg/mL) | 0.1 (≈ 0.0393 µg/mL) | 4.42 | 1.4 (≈ 0.551 µg/mL) | 0.2 (≈ 0.0787 µg/mL) | 1.4 (≈ 0.551 µg/mL) | 0.02 (≈ 0.00787 µg/mL) | 0.1 (≈ 0.0393 µg/mL) | 1.8 (≈ 0.708 µg/mL) | 2 (≈ 0.787 µg/mL) | 0.05 (≈ 0.0197 µg/mL) | 0.01 (≈ 0.00393 µg/mL) | 0.2 (≈ 0.0787 µg/mL) | 0.5 (≈ 0.197 µg/mL) | 0.05 (≈ 0.0197 µg/mL) | 1.4 (≈ 0.551 µg/mL) | 0.08 (≈ 0.0315 µg/mL) |  | Cc1cc(CCCCCOc2ccc(C3=NCCO3)cc2Br)on1 | 7.9 | MIC [16]: 0.04 µM (≈ 0.0157 µg/mL)
2 |  |  |  |  |  |  |  |  |  |  |  |  |  |  |  |  |  |  |  | Cc1cc(CCCCCOc2ccc(C3=NCCO3)cc2C(=O)O)on1 |  | MIC [21]: inactive
3 | 1.4 (≈ 0.46 µg/mL) | 0.6 (≈ 0.197 µg/mL) | 0.3 (≈ 0.0985 µg/mL) | 4.4 | 0.6 (≈ 0.197 µg/mL) | 0.2 (≈ 0.0657 µg/mL) | 0.6 (≈ 0.197 µg/mL) | 0.06 (≈ 0.0197 µg/mL) | 0.3 (≈ 0.0985 µg/mL) | 6.7 (≈ 2.2 µg/mL) | 0.6 (≈ 0.197 µg/mL) | 0.09 (≈ 0.0296 µg/mL) | 0.06 (≈ 0.0197 µg/mL) | 0.2 (≈ 0.0657 µg/mL) | 2 (≈ 0.657 µg/mL) | 0.2 (≈ 0.0657 µg/mL) | 4.3 (≈ 1.41 µg/mL) | 0.05 (≈ 0.0164 µg/mL) |  | Cc1cc(CCCCCOc2ccc(C3=NCCO3)cc2C)on1 | 19 | MIC [16]: 0.1 µM (≈ 0.0328 µg/mL)
4 |  |  |  |  |  |  |  |  |  |  |  |  |  |  |  |  |  |  | 7.1 (≈ 2.45 µg/mL) | Cc1cc(CCCCCOc2ccc(C3=NCCO3)cc2CO)on1 | 9 | 
5 | > 18 |  |  |  |  |  |  |  |  |  |  |  |  |  |  |  |  |  | 3.5 (≈ 1.2 µg/mL) | Cc1cc(CCCCCCCOc2ccc(C3=NCCO3)cc2)on1 [DISOXARIL] | 18 | 
6 | 1.4 (≈ 0.508 µg/mL) |  |  |  |  |  | 1.2 (≈ 0.435 µg/mL) |  |  |  |  |  |  |  |  |  |  |  | 0.06 (≈ 0.0218 µg/mL) | Cc1cc(CCCCCCOc2ccc(C3=NCCO3)cc2Cl)on1 | 8.5 | 
7 | > 9.3 |  |  |  |  |  |  |  |  |  |  |  |  |  |  |  |  |  | 0.4 (≈ 0.133 µg/mL) | Cc1cc(CCCCCOc2ccc(C3=NCCO3)cc2F)on1 | 9.3 | 
8 | > 18 |  |  |  |  |  | 15 (≈ 4.93 µg/mL) |  |  |  |  |  |  |  |  |  |  |  | 0.41 (≈ 0.135 µg/mL) | Cc1cc(CCCCCOc2ccc(C3=NCCO3)c(C)c2)on1 | 19 | 
9 | 1 (≈ 0.364 µg/mL) | 0.3 (≈ 0.109 µg/mL) | 0.08 (≈ 0.0292 µg/mL) | 4.59 | 1.7 (≈ 0.619 µg/mL) | 0.2 (≈ 0.0729 µg/mL) | 2 (≈ 0.729 µg/mL) | 0.02 (≈ 0.00729 µg/mL) | 2 (≈ 0.729 µg/mL) | 0.9 (≈ 0.328 µg/mL) | 2 (≈ 0.729 µg/mL) | 0.05 (≈ 0.0182 µg/mL) | 0.05 (≈ 0.0182 µg/mL) | 0.2 (≈ 0.0729 µg/mL) | 0.8 (≈ 0.292 µg/mL) | 0.05 (≈ 0.0182 µg/mL) | 2 (≈ 0.729 µg/mL) | 0.09 (≈ 0.0328 µg/mL) | 0.06 (≈ 0.0219 µg/mL) | Cc1cc(CCCCCOc2ccc(C3=NCCO3)cc2C(F)F)on1 | 17 | 
10 | 1.1 (≈ 0.39 µg/mL) | 1.7 (≈ 0.603 µg/mL) | 0.1 (≈ 0.0354 µg/mL) | 4.93 | 2.1 (≈ 0.744 µg/mL) | 1.6 (≈ 0.567 µg/mL) | 2.1 (≈ 0.744 µg/mL) | 0.6 (≈ 0.213 µg/mL) | 0.4 (≈ 0.142 µg/mL) | 3.4 (≈ 1.21 µg/mL) | 3.4 (≈ 1.21 µg/mL) | 0.08 (≈ 0.0284 µg/mL) | 0.4 (≈ 0.142 µg/mL) | 1.1 (≈ 0.39 µg/mL) | 1.4 (≈ 0.496 µg/mL) | 0.5 (≈ 0.177 µg/mL) | 3.4 (≈ 1.21 µg/mL) | 0.8 (≈ 0.284 µg/mL) | 0.08 (≈ 0.0284 µg/mL) | C=CCc1cc(C2=NCCO2)ccc1OCCCCCc1cc(C)no1 | 8.8 | 
11 | 6.5 (≈ 2.27 µg/mL) |  |  |  |  |  | 7 (≈ 2.44 µg/mL) |  |  |  |  |  |  |  |  |  |  |  | 0.4 (≈ 0.14 µg/mL) | Cc1cc(CCCCCOc2ccc(C3=NCCO3)c(Cl)c2)on1 | 25 | 
12 | 1 (≈ 0.335 µg/mL) |  |  |  |  |  | 3.6 (≈ 1.21 µg/mL) |  |  |  |  |  |  |  |  |  |  |  | 0.2 (≈ 0.067 µg/mL) | Cc1cc(CCCCOc2ccc(C3=NCCO3)cc2Cl)on1 | 9.3 | 
13 | 0.8 (≈ 0.272 µg/mL) | 2.4 (≈ 0.817 µg/mL) | 0.3 (≈ 0.102 µg/mL) | 4.65 | 1.6 (≈ 0.545 µg/mL) | 0.7 (≈ 0.238 µg/mL) | 1.6 (≈ 0.545 µg/mL) | 0.1 (≈ 0.034 µg/mL) | 1.2 (≈ 0.409 µg/mL) | 1.7 (≈ 0.579 µg/mL) | 1.7 (≈ 0.579 µg/mL) | 0.2 (≈ 0.0681 µg/mL) | 0.09 (≈ 0.0306 µg/mL) | 0.4 (≈ 0.136 µg/mL) | 1.2 (≈ 0.409 µg/mL) | 0.5 (≈ 0.17 µg/mL) | 1.3 (≈ 0.443 µg/mL) | 0.1 (≈ 0.034 µg/mL) | 0.2 (≈ 0.0681 µg/mL) | C=Cc1cc(C2=NCCO2)ccc1OCCCCCc1cc(C)no1 | 18 | 
